From ChEMBL document CHEMBL2046374, “Synthesis and biological evaluation of vinyl ether-containing azole derivatives as inhibitors of Trichophyton rubrum” (2012)
≈ marks a conversion by molar mass, not a printed value.

Test system: Trichophyton rubrum
Assay: Antifungal activity against Trichophyton rubrum incubated at 35 degC for 72 hrs by NCCLS based microbroth dilution method
Assay type: functional
Method in brief: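 Broth microdilution in 96-well plates per NCCLS; compounds dissolved in DMSO, serially diluted in growth medium, inoculated, incubated at 35 °C, read at 72 h for T. rubrum. MIC80 taken as first well with ~80% growth reduction versus drug-free well. Fluconazole, itraconazole, voriconazole, omoconazole and amphotericin B as positive controls. Tests run three times; mean of replicates reported.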

Compound | MIC80 [µg/mL]
C/C(=C(/OCCCCOc1ccccc1Cl)c1ccc(F)cc1F)n1cncn1.O=[N+]([O-])O | 0.1
CCC(C)n1ncn(-c2ccc(N3CCN(c4ccc(OCC5COC(Cn6cncn6)(c6ccc(Cl)cc6Cl)O5)cc4)CC3)cc2)c1=O (stereo not given) [ITRACONAZOLE] | 0.125 (≈ 0.177 µM)
C/C(=C(/OCCCCCCOc1ccc(Cl)cc1)c1ccc(F)cc1F)n1cncn1.O=[N+]([O-])O | 2.5
C/C(=C(/OCCOc1ccc(Cl)cc1)c1ccc(F)cc1F)n1cncn1.O=[N+]([O-])O | 0.2
C/C(=C(/OCCCOc1ccc(Cl)cc1)c1ccc(F)cc1F)n1cncn1.O=[N+]([O-])O | 0.125
C/C(=C(/OCCCCOc1cccc(Cl)c1)c1ccc(F)cc1F)n1cncn1.O=[N+]([O-])O | 0.025
C/C(=C(/OCCCCCOc1ccc(Cl)cc1)c1ccc(F)cc1F)n1cncn1.O=[N+]([O-])O | 0.25
C/C(=C(/OCCCCOc1ccc(Cl)cc1)c1ccc(F)cc1F)n1cncn1.O=[N+]([O-])O | 0.0625
C/C(=C(/OCCCCOc1ccc(Br)cc1)c1ccc(F)cc1F)n1cncn1.O=[N+]([O-])O | 0.05
C[C@@H](c1ncncc1F)[C@](O)(Cn1cncn1)c1ccc(F)cc1F [VORICONAZOLE] | 0.0625 (≈ 0.179 µM)
OC(Cn1cncn1)(Cn1cncn1)c1ccc(F)cc1F [FLUCONAZOLE] | 4 (≈ 13.1 µM)
C/C(=C(/OCCCCOc1ccc(F)cc1)c1ccc(F)cc1F)n1cncn1.O=[N+]([O-])O | 0.025
C/C(=C(/OCCCOc1ccc(Br)cc1)c1ccc(F)cc1F)n1cncn1.O=[N+]([O-])O | 0.25
C/C(=C(/OCCCCOc1ccc(Cl)cc1Cl)c1ccc(F)cc1F)n1cncn1.O=[N+]([O-])O | 2
C/C(=C(/OCCCCOc1ccc(C)cc1)c1ccc(F)cc1F)n1cncn1.O=[N+]([O-])O | 0.2
C/C(=C(/OCCOc1ccc(Cl)cc1)c1ccc(Cl)cc1Cl)n1ccnc1 [OMOCONAZOLE] | 0.1 (≈ 0.236 µM)
C/C(=C(/OCCCCOc1c(Cl)cc(Cl)cc1Cl)c1ccc(F)cc1F)n1cncn1.O=[N+]([O-])O | > 20
C/C(=C(/OCCCOc1ccc(F)cc1)c1ccc(F)cc1F)n1cncn1.O=[N+]([O-])O | 0.1
C/C(=C(/OCCCOc1ccc(C)cc1)c1ccc(F)cc1F)n1cncn1.O=[N+]([O-])O | 2.5
C[C@@H]1[C@H](O)[C@@H](C)/C=C/C=C/C=C/C=C/C=C/C=C/C=C/[C@H](O[C@@H]2O[C@H](C)[C@@H](O)[C@H](N)[C@@H]2O)C[C@@H]2O[C@](O)(C[C@@H](O)C[C@@H](O)[C@H](O)CC[C@@H](O)C[C@@H](O)CC(=O)O[C@H]1C)C[C@H](O)[C@H]2C(=O)O [AMPHOTERICIN B] | 2 (≈ 2.16 µM)
